Test [1] has as its system PBMC. The test can be described thus: Inhibition of LPS stimulated Tumor Necrosis Factor-alpha (TNF-alpha) release by human PBMC, cytotoxic at 10 and 100 uM. The class given is functional, cell-based.
Test [2] deals with T1, Phosphodiesterase 4 (Homo sapiens, UniProt P27815+Q08499+Q07343+Q08493). The test can be described thus: Inhibition of phosphodiesterase 4 from U937 cells. Format: cell-based. The note with it: u-937.
Test [3] addresses T1, Phosphodiesterase 4. The test can be described thus: Inhibition of PDE4 enzyme from U937 cells. The class given is cell-based. The note with it: u-937. Summed up:
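Crude PDE4 from U937 cells: lysate supernatant run on Sephacryl S-200, rolipram-sensitive fractions pooled. Assay in 50 mM Tris-HCl pH 7.5, 5 mM MgCl2, 1 µM cAMP (1% 3H-cAMP), varying inhibitor, <15% substrate consumed; 30 °C, 30 min. Boiled, snake-venom treated, AG1-X8 resin, aqueous phase counted. Duplicates, % of control; IC50 by variable-slope nonlinear regression, three independent experiments.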

Test [4] relates to PBMC. In words: (§1) Inhibition of LPS stimulated Tumor Necrosis Factor-alpha (TNF-alpha) release by human PBMC. The class given is functional, cell-based.
Test [5] deals with PBMC. Described as §1.

Bounds are passed on as bounds.

On to `COC(=O)CC(c1ccc(OC)c(OC)c1)N1C(=O)c2c(F)c(F)c(F)c(F)c2C1=O` (configuration not stated), for which the figures for the IC50 in test [1] and in test [2] were 260 nM and 4700 nM, respectively.
As to `CCOc1cc(C(CC#N)N2C(=O)c3ccccc3C2=O)ccc1OC` (configuration not stated), the IC50 in test [3] worked out at 130 nM; in test [4] it was 120 nM.
For `COc1ccc(C(CC#N)N2C(=O)c3ccccc3C2=O)cc1OC` (configuration not stated), the IC50 in test [3] is 1300 nM; in test [4], 1700 nM.
Consider `COc1ccc(C(CC#N)N2C(=O)c3ccccc3C2=O)cc1OC1CCCC1` (configuration not stated), for which the IC50 in test [3] came to 350 nM; in test [4], 1600 nM.
In the same order, the values of `CCOc1cc(C(CC(N)=O)N2C(=O)c3ccccc3C2=O)ccc1OC` (configuration not stated) are 2000 nM and 2700 nM.
For the compound `CCOc1cc(C(CC(=O)OC)N2C(=O)c3ccccc3C2=O)ccc1OC` (configuration not stated), the values for the IC50 in test [3] and in test [4] were 230 nM and 700 nM, respectively.
As for `COC(=O)CC(c1ccc(OC)c(OC)c1)N1C(=O)c2ccccc2C1=O` (configuration not stated), the IC50 in test [3] was 2500 nM; in test [4] it was 2900 nM.
For `CCOc1cc(C(CC(=O)OC)N2C(=O)c3c(F)c(F)c(F)c(F)c3C2=O)ccc1OC` (configuration not stated), the IC50 in test [1] came to 380 nM; in test [2], 2200 nM.
`COc1ccc(C(CC(N)=O)N2C(=O)c3ccccc3C2=O)cc1OC` (configuration not stated): the IC50 turned out to be 9400 nM in test [3] and 13000 nM in test [4].
The matching figures for `COC(=O)CC(c1ccc(OC)c(OC2CCCC2)c1)N1C(=O)c2ccccc2C1=O` (configuration not stated): 1700 nM and 1600 nM.
Take `COC(=O)CC(c1ccc(OC)c(OC2CC3CCC2C3)c1)N1C(=O)c2ccccc2C1=O` (configuration not stated): the figures for the IC50 in test [3] and in test [4] were 740 nM and 2400 nM, respectively.
In the case of `COc1ccc(C(CC(N)=O)N2C(=O)c3ccccc3C2=O)cc1OC1CCCC1` (configuration not stated) [CDC-801], the IC50 in test [3] stood at 1100 nM; in test [4] it was 2500 nM.
Turning to `COc1ccc(C2CNC(=O)C2)cc1OC1CCCC1` (configuration not stated) [ROLIPRAM], in test [5], the IC50 turned out to be 150 nM.
Take `O=C1CCC(N2C(=O)c3ccccc3C2=O)C(=O)N1` (configuration not stated) [THALIDOMIDE]: the values for the IC50 in test [3] and in test [4] were greater than 500000 nM and roughly 200000 nM, respectively.

Values taken from ChEMBL document CHEMBL1130594, “Thalidomide analogs and PDE4 inhibition” (Bioorg Med Chem Lett, 1998).
